Results published in paper PMC10073089 (European Journal of Medicinal Chemistry, 2023).

Experiments:
[1] = Pharmacokinetic study in ICR; type: in vivo, mice; conditions: for conversion of prodrug to parent compound 21: mice plasma after single-dose administration; for improvement in plasma exposure (AUClast) compared to niclosamide: ICR (CD-1) mice, oral 30 mg/kg
Outline: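 Mice (N = 3 per group) fasted 12 h before dosing. Test compound given in DMSO/0.5% HMPC (5/95, v/v), 30 mg/kg orally or 2.5 mg/kg intravenously. Femoral-vein blood taken at 0.25, 0.5, 1, 2, 4, 8 and 24 h. […] analysed by LC-MS/MS for prodrug and parent. Mole correction applied for prodrug dosing; AUClast derived.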

[2] = Metabolic stability in human liver microsomes; type: in vitro ADME; conditions: pH 7.4
Outline: (§1)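 Microsomes at 0.33 mg/mL final in 0.1 M Tris pH 7.4 with 5 mM MgCl2, 0.01% DMSO and 0.005% BSA. Test compound at 1 μM final. Preincubated 10 min at 37 °C, then started with NADPH (1 mM final). Aliquots taken at 0, 7, 17, 30 and 60 min and quenched with cold methanol. After centrifugation, parent compound quantified by LC-MS/MS; half-life reported in min.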

[3] = Metabolic stability in mouse liver microsomes; type: in vitro ADME; conditions: pH 7.4
Outline: as §1

BECN1 = test: Western blot assay, BECN1; type: cell-based; conditions: Vero-E6 cells
SKP2 = test: Western blot assay, SKP2 level in Vero-E6 cells; type: cell-based; conditions: 16 h
Sub-acute toxicity study = type: in vivo, ICR mice
Outline: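 Male mice of 18–20 g in four groups of ten: one control group and three oral groups at 50, 100 and 200 mg/kg, dosed once daily for ten days. Body weight, food intake and behaviour checked daily. Animals fasted before dissection. Heart, liver, spleen, lung, kidney and administration site collected for organ weight and histology.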

| SMILES | conversion of prodrug to parent compound 21 [1] | half-life at 1 µM [2] [min] | half-life at 1 µM [3] [min] | levels of BECN1 (BECN1; 10 μM, vs control group) | level of SKP2 (SKP2) | improvement in plasma exposure (AUClast) compared to niclosamide [1] [fold] | further results |
| --- | --- | --- | --- | --- | --- | --- | --- |
| CC(=O)Oc1cc(F)c(Cl)cc1C(=O)Nc1ccc(OC(F)(F)F)cc1 [Compound 25, 4-Chloro-5-fluoro-2-((4-(trifluoromethoxy)phenyl)carbamoyl)phenyl acetate] | rapidly hydrolyze to compound 21 |  |  |  |  |  |  |
| O=C(Nc1ccc([N+](=O)[O-])cc1Cl)c1cc(Cl)ccc1O [NIC, niclosamide, reference compound] |  | 13.3 | 5.86 | higher than the control group | reduced |  |  |
| O=C(Nc1ccc(C(F)(F)F)cc1)c1cc(Cl)c(F)cc1O [Compound 19, 5-Chloro-4-fluoro-2-hydroxy-N-(4-(trifluoromethyl)phenyl)benzamide] |  |  |  |  |  | 3.19 |  |
| C[C@H](N)C(=O)Oc1cc(F)c(Cl)cc1C(=O)Nc1ccc(OC(F)(F)F)cc1.Cl [Compound 26, 4-Chloro-5-fluoro-2-((4-(trifluoromethoxy)phenyl)carbamoyl)phenyll-alaninate monohydrochloride] | barely transforms to parent compound 21 |  |  |  |  |  |  |
| CC(C)C(=O)Oc1cc(F)c(Cl)cc1C(=O)Nc1ccc(OC(F)(F)F)cc1 [Compound 24, 4-Chloro-5-fluoro-2-((4-(trifluoromethoxy)phenyl)carbamoyl)phenyl isobutyrate] | rapidly hydrolyze to compound 21 |  |  |  |  |  |  |
| O=C(Nc1ccc(OC(F)(F)F)cc1)c1cc(Cl)c(F)cc1O [Compound 21, 5-Chloro-4-fluoro-2-hydroxy-N-(4-(trifluoromethoxy)phenyl)benzamide] |  | 120 | 22.6 | higher than the control group | reduced | 10.84 | tolerability (Sub-acute toxicity study; ICR mice, oral dosage up to 200 mg/kg, ten days): well tolerated; changes in body weight, organ weight, or tissue histology (Sub-acute toxicity study; male ICR mice, 50, 100, 200 mg/kg once a day for ten days): No significant changes; mortality (Sub-acute toxicity study; male ICR mice, 50, 100, 200 mg/kg once a day, 10 days observation): No mortality; levels of BECN1 (BECN1; 3 μM and 1 μM): slightly increased |
